This is an account of results in ChEMBL document CHEMBL1134514, “Synthesis of novel gamma-aminobutyric acid (GABA) uptake inhibitors. 5.(1) Preparation and structure-activity studies of tricyclic analogues of known GABA uptake inhibitors” (J Med Chem, 2001).

For one assay, the target named is GABA transporter (Rattus norvegicus, UniProt P31647+P23978+P31646+P48056). Description: In vitro inhibition of [3H]GABA uptake in rat synaptosomes was determined. It is filed as functional, subcellular, Brain. The procedure, abridged: (§1)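 Rat forebrain homogenized in ice-cold 0.32 M sucrose, spun 10 min at 600 g, 4 °C; pellet resuspended in pH 7.4 phosphate/NaCl/glucose buffer. Synaptosomes (0.1 mg protein) preincubated with test substance 8 min at 30 °C, then [3H]-GABA (0.9 nM final) plus unlabeled GABA (0.9 nM final) for 8 min. Filtration on glass fiber, ice-cold saline washes, scintillation counting. IC50 as mean of two determinations.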

For assay [1], the target named is T1, GABA transporter (Mus musculus) (UniProt P31650+P31651+P31649+P31648). Description: Ratio for ED50 values for inhibition of rotarod to inhibition of DMCM-induced convulsions in mice. The format is functional. The method in brief:
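Protective index is the rotarod ED50 divided by the ED50 for inhibiting DMCM (15 mg/kg ip) clonic seizures. Both were measured in mice after ip dosing.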

The target in assay [2] is T1, GABA transporter (Mus musculus). As to the kind of experiment: In vivo anticonvulsant effect measured as inhibition of DMCM -induced seizures in mice after ip administration. It is filed as functional, organism-based. The method in brief:
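Female NMRI mice given test drug ip 30 min before DMCM 15 mg/kg ip. Observed for 30 min for clonic seizures and death, N = 5-10 per dose. ED50 in mg/kg.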

Assay [3] has the same target. As to the kind of experiment: In vivo anticonvulsant effect measured as rotarod in mice after ip administration. The format is functional, organism-based. The procedure, abridged:
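Mice pretrained 2 min on rotarod (6 rpm, 3 cm rod), then dosed ip. On testing, a mouse that fell was placed back on the rod. Testing ended at 10 failures or after 2 min. ED50 in mg/kg.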
Background: In the rotarod test animals must keep their balance on a rotating rod.

The species named for assay [4] is Rattus norvegicus. Description: In vitro inhibition of [3H]GABA uptake determined. The format is functional. The procedure, abridged: as §1
The species named for assay [5] is Rattus norvegicus. As to the kind of experiment: In vitro inhibition of [3H]GABA uptake in rat synaptosomes was determined; No activity. The format is functional, Brain.

SMILES strings stand for the structures. Bounds are passed on as bounds.

The term IC50 denotes the point on the concentration scale where inhibition reaches its midpoint. The compound `Cl.O=C(O)C1=CCCN(CCOCCC2c3ccccc3CCc3ccccc32)C1` came in with a half-maximal inhibitory concentration (IC50) against GABA transporter of 1202 nM.
Turning to `Cl.O=C(O)[C@@H]1CCCN(CCOCCN(c2ccccc2)c2ccccc2)C1`, the Protective index in assay [1] came to 1.6. In addition, at GABA transporter, the IC50 is listed as 90 nM.
A word on the ED50: it is the dose at which the effect has come halfway, by size or by number of responders. Low values mean greater potency, high ones weaker potency. For `Cl.O=C(O)[C@H]1CCCN(CCOCCC2c3ccccc3CCc3ccccc32)C1`, in assay [1], the Protective index is over 2.6. On GABA transporter, this compound came in with an IC50 of 561 nM. For the same compound, the 50% effective dose (ED50) in assay [2] is 23 mg/kg; in assay [3] it was over 60 mg/kg.
As to `Cl.O=C(O)[C@@H]1CCCN(CCOCCC(c2ccccc2)c2ccccc2)C1`, the Protective index in assay [1] came out at 5.3. This compound returned an IC50 against GABA transporter of 55 nM.
In the case of `Cl.O=C(O)[C@H]1CCCN(CCOC/C=C2\c3ccccc3CCc3ccc(Cl)cc32)C1`, the Protective index in assay [1] was over 1.2. For the same compound, the concentration for half-maximal inhibition (IC50) against GABA transporter turned out to be 2495 nM. The values for the median effective dose (ED50) in assay [2] and in assay [3] were 50 mg/kg and over 60 mg/kg, respectively.
The compound `O=C(O)[C@@H]1CCCN(CCOC=C2c3ccccc3CCc3ccccc32)C1` returned a concentration for half-maximal inhibition (IC50) in the assay listed under Rattus norvegicus [4] of 2180 nM.
Consider `Cl.O=C(O)[C@@H]1CCCN(CCOCCN2c3ccccc3CCc3ccc(Cl)cc32)C1`, for which, in assay [1], the Protective index is over 2. The IC50 against GABA transporter worked out at 74 nM. In addition, the ED50 is 15 mg/kg in assay [2] and over 30 mg/kg in assay [3].
Take `Cl.O=C(O)[C@@H]1CCCN(CCOCCN2c3ccccc3Sc3ccccc32)C1`: the Protective index in assay [1] stood at 1.8. Further, at GABA transporter, the concentration for half-maximal inhibition (IC50) is on record as 308 nM. Moreover, the values for the median effective dose (ED50) in assay [2] and in assay [3] were 30 mg/kg and 54 mg/kg, respectively.
The like results for `Cl.O=C(O)[C@@H]1CCCN(CCON=C2c3cc(Cl)ccc3CCc3ccc(Cl)cc32)C1` were, in that order, 1.1, 5509 nM, 35 mg/kg and 40 mg/kg.
Take `O=C(O)C1CCCN(CCOC2c3ccccc3-c3ccccc32)C1` (stereo not drawn): in the assay filed under Rattus norvegicus [5], the IC50 entry was “Not Active”.
As for `Cl.O=C(O)CC1CCN(CCOCCN2c3ccccc3CCc3ccccc32)C1` (stereo not drawn), in assay [1], the Protective index worked out at 3.2. For the same compound, on GABA transporter, the IC50 was 51 nM. Moreover, the ED50 in assay [2] worked out at 31 mg/kg; in assay [3], 100 mg/kg.
On GABA transporter, `Cl.O=C(O)C1CCCN(CCOC(c2ccccc2)c2ccccc2)C1` (stereo not drawn) had a half-maximal inhibitory concentration (IC50) of 1370 nM.
Take `Cl.O=C(O)[C@@H]1CCCN(CCON=C2c3ccccc3CCc3ccccc32)C1`: in assay [1], the Protective index was over 3.3. This compound also showed a 50% inhibitory concentration (IC50) against GABA transporter of 1161 nM. In addition, the median effective dose (ED50) in assay [2] is 30 mg/kg; in assay [3], over 100 mg/kg.
As for `O=C(O)C1CCCN(CCC=C2c3ccccc3CCc3ccccc32)C1` (stereo not drawn), the 50% inhibitory concentration (IC50) on GABA transporter is listed as 13600 nM. For the same compound, the ED50 in assay [2] and in assay [3] was over 60 mg/kg in each case.
Regarding `Cl.O=C(O)[C@@H]1CCCN(CCOCCN2c3ccccc3CCCc3ccccc32)C1`, the Protective index in assay [1] was over 1.5. The half-maximal inhibitory concentration (IC50) against GABA transporter came to 851 nM. The ED50 in assay [2] was determined as 60 mg/kg.
Consider `O=C(O)[C@@H]1CCCN(CCOC=C(c2ccccc2)c2ccccc2)C1`, for which the half-inhibitory concentration (IC50) in the assay listed under Rattus norvegicus [4] turned out to be 87 nM.
In turn, `Cl.O=C(O)[C@@H]1CCCN(CCOCCn2c3ccccc3c3ccccc32)C1` registered an IC50 on GABA transporter of over 40000 nM.
In the case of `Cl.O=C(O)[C@@H]1CCCN(CCOCCN2c3ccccc3Sc3ccc(C(F)(F)F)cc32)C1`, the Protective index in assay [1] is over 1.6. Besides, the half-maximal inhibitory concentration (IC50) on GABA transporter was found to be 105 nM. For the same compound, the 50% effective dose (ED50) in assay [2] is 38 mg/kg; in assay [3], over 60 mg/kg.
`O=C(O)[C@@H]1CCCN(CCOCCN2c3ccc(Br)cc3CCc3cc(Br)ccc32)C1` displayed an IC50 in the assay listed under Rattus norvegicus [4] of 1030 nM.
Consider `Cl.O=C(O)[C@@H]1CCCN(CCOCCN2c3cc(Cl)ccc3CCc3ccc(Cl)cc32)C1`, for which, in assay [1], the Protective index is over 2.2. This compound also showed a 50% inhibitory concentration (IC50) at GABA transporter of 68 nM. Further, the results for the ED50 in assay [2] and in assay [3] were 45 mg/kg and over 100 mg/kg, respectively.
As for `Cl.O=C(O)[C@@H]1CCCN(CCOCCN2c3ccc(F)cc3CCc3cc(F)ccc32)C1`, the IC50 against GABA transporter turned out to be 248 nM.
The same measure, in the same setting: under `O=C(O)C1CCCN(CCOC2c3ccccc3C=Cc3ccccc32)C1` (stereo not drawn) stands 2500 nM.
Regarding `Cl.O=C(O)[C@@H]1CCCN(CCOCCN2c3ccccc3Oc3ccccc32)C1`, on GABA transporter, the IC50 turned out to be 14600 nM.
On the same count and under the same terms, the figure for `Cl.O=C(O)[C@@H]1CCCN(CCON=C(c2ccccc2)c2ccccc2)C1` is 82 nM.
Consider `Cl.O=C(O)[C@H]1CCCN(CCOCC=C2c3ccccc3CCc3ccccc32)C1`, for which the Protective index in assay [1] is over 3.3. For the same compound, the half-maximal inhibitory concentration (IC50) against GABA transporter stood at 770 nM. For the same compound, the ED50 in assay [2] is 30 mg/kg; in assay [3] it was over 100 mg/kg.
For `Cl.O=C(O)[C@@H]1CCCN(CCCOCC=C2c3ccccc3CCc3ccccc32)C1` the same measures were over 2.5, 460 nM, 60 mg/kg and over 150 mg/kg.
The like results for `Cl.O=C(O)C1=CCCN(CCOCCN2c3ccccc3CCc3ccccc32)C1` were, in that order, 2.9, 644 nM, 7.3 mg/kg and 21 mg/kg.
Consider `O=C(O)[C@@H]1CCCN(CCC=C2c3ccccc3-c3ccccc32)C1`, for which, on GABA transporter, the IC50 is listed as 2018 nM.
Compound `Cl.O=C(O)[C@@H]1CCCN(CCOCCN2c3ccccc3CCc3ccc(F)cc32)C1` had an IC50 at GABA transporter of 265 nM.
As to `Cl.O=C(O)[C@@H]1CCCN(CCOCCN2c3ccccc3C=Cc3ccccc32)C1`, in assay [1], the Protective index is over 1. Moreover, the 50% inhibitory concentration (IC50) at GABA transporter is on record as 647 nM. Also, the results for the ED50 in assay [2] and in assay [3] were 30 mg/kg and over 30 mg/kg, respectively.
As for `Cl.O=C(O)[C@@H]1CCCN(CCOCCCN2c3ccccc3CCc3ccccc32)C1`, the Protective index in assay [1] is over 1.2. On GABA transporter, this compound showed an IC50 of 696 nM. The ED50 in assay [2] is 50 mg/kg; in assay [3], over 60 mg/kg.
For `Cl.O=C(O)[C@@H]1CCCN(CCOCCN2c3ccccc3CCc3ccccc32)C1` the same measures were 5.7, 184 nM, 15 mg/kg and 85 mg/kg.
